We go through six molecules from ChEMBL document CHEMBL1143241, “Development of potent, allosteric dual Akt1 and Akt2 inhibitors with improved physical properties and cell activity” (Bioorg Med Chem Lett, 2008).

In brackets after ≈: the same amount, converted by molar mass.

Data set [1] in a line: Solubility at pH 7.4 in 98% saline. The format is physicochemical.
Data set [2] in a line: Inhibition of PKC. The procedure, abridged: (§1)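 In vitro enzyme inhibition assay following a previously reported protocol. Each IC50 is the average of at least three determinations.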
Data set [3] concerns the target T1, RAC-gamma serine/threonine-protein kinase (Homo sapiens, UniProt Q9Y243). Briefly: Inhibition of Akt3.
In data set [4] the target is T2, RAC-alpha serine/threonine-protein kinase (Homo sapiens, UniProt P31749). Nature of the data set: Inhibition of Akt1 by cell-based IPKA assay.
Data set [5] deals with T1, RAC-gamma serine/threonine-protein kinase. Nature of the data set: Inhibition of Akt3 by cell-based IPKA assay.
Data set [6] in a line: Inhibition of PKA. Put shortly:
as §1

Data set [7] has as its target T2, RAC-alpha serine/threonine-protein kinase. Briefly: Inhibition of Akt1. Put shortly:
as §1

In data set [8] the target is T3, RAC-beta serine/threonine-protein kinase (Homo sapiens, UniProt P31751). Briefly: Inhibition of Akt2. Put shortly: as §1
Data set [9] deals with T4, Serine/threonine-protein kinase Sgk1 (Homo sapiens, UniProt O00141).
T4 sequence (O00141 whole entry): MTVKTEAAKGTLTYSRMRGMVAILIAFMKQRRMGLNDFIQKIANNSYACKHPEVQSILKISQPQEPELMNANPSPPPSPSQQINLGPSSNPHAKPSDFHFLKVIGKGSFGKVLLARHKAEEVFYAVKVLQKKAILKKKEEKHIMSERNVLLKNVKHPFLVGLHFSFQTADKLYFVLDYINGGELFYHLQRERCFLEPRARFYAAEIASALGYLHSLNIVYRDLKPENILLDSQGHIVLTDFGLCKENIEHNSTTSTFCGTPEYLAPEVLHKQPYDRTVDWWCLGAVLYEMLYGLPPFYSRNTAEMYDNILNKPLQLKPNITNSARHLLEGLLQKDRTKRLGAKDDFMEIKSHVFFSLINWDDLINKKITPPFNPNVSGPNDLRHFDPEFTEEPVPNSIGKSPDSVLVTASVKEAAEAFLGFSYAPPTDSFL
Briefly: Inhibition of SGK. Put shortly:
as §1

Data set [10] concerns the target T3, RAC-beta serine/threonine-protein kinase. Briefly: Inhibition of Akt2 by cell-based IPKA assay.

T1 sequence (Q9Y243 whole entry): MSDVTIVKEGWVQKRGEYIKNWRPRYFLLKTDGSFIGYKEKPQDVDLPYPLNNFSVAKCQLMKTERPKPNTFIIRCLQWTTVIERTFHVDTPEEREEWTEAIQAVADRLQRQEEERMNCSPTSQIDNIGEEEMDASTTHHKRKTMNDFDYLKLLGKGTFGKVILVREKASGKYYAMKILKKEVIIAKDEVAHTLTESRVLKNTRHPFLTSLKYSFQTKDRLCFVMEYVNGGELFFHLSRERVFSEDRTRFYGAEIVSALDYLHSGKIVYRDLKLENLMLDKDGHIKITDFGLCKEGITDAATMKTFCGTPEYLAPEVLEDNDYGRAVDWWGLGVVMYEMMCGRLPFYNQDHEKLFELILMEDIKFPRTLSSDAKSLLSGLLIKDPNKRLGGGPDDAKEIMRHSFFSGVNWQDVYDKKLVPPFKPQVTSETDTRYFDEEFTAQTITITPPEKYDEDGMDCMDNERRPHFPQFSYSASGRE
T2 sequence (P31749 whole entry): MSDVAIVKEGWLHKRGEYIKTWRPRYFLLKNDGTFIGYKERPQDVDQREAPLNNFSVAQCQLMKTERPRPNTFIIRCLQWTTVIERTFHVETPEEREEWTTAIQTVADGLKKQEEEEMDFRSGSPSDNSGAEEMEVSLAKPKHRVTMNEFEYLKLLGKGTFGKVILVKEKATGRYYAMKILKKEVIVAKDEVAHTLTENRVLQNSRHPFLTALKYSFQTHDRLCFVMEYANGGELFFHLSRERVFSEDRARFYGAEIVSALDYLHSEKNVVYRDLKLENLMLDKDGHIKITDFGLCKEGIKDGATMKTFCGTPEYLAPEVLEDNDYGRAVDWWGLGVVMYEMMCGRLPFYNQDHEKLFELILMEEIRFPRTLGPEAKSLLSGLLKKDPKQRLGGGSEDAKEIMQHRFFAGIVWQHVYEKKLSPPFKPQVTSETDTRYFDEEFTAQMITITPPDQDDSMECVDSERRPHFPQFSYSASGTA
T3 sequence (P31751 whole entry): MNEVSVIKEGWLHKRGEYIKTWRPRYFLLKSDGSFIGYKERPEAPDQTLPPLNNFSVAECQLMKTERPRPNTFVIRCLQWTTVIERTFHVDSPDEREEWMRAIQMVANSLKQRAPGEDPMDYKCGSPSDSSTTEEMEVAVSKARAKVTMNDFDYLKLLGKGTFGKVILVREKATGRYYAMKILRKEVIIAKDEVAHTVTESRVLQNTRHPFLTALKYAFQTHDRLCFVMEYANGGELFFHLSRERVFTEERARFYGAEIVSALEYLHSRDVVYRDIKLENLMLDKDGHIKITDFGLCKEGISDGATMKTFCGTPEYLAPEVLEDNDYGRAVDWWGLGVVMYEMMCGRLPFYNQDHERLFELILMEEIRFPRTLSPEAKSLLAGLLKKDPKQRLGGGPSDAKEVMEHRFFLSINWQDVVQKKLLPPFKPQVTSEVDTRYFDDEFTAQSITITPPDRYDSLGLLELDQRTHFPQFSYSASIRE

On to `CCN(CC)CCNC(=O)c1ccc2nc(-c3ccccc3)c(-c3ccc(CN4CCC(n5c(=O)[nH]c6ccccc65)CC4)cc3)nc2c1`, for which, in data set [1], the concentration in solution (solubility) came to 18 mg/mL (≈ 27.5 mM). Moreover, the IC50 (usually the concentration that inhibits the measured activity by half) in data set [2] was above 50000 nM; in [3], 7200 nM; in data set [4], 253 nM; in data set [5] it was above 10000 nM; in [6], above 50000 nM; in data set [7], 138 nM. Also, the figures for the half-inhibitory concentration (IC50) in data set [8], in [9] and in [10] were 212 nM, above 50000 nM and 276 nM, respectively.
For the molecule `CCN(CC)CCNC(=O)c1ccc2nc(-c3ccc(CN4CCC(n5c(=O)[nH]c6ccccc65)CC4)cc3)c(-c3ccccc3)nc2c1`, the solubility (in general, the dissolved amount per volume that the medium holds) in data set [1] was 18 mg/mL (≈ 27.5 mM). In addition, the concentration for half-maximal inhibition (IC50) in data set [2] is above 50000 nM; in data set [3] it was 7400 nM; in data set [4], 368 nM; in data set [5] it was 8000 nM; in data set [6], above 50000 nM; in [7], 458 nM. Further, the results for the IC50 in [8], in data set [9] and in data set [10] were 359 nM, above 50000 nM and 617 nM, respectively.
`O=c1[nH]c2ccccc2n1C1CCN(Cc2ccc(-c3nc4ccc(-c5nnn[nH]5)cc4nc3-c3ccccc3)cc2)CC1` displayed a solubility in data set [1] of 18 mg/mL (≈ 31.1 mM).
As for `O=C(O)c1ccc2nc(-c3ccc(CN4CCC(n5c(=O)[nH]c6ccccc65)CC4)cc3)c(-c3ccccc3)nc2c1`, the concentration in solution in data set [1] (solubility) came to 18 mg/mL (≈ 32.4 mM).
In the case of `O=C(O)c1ccc2nc(-c3ccccc3)c(-c3ccc(CN4CCC(n5c(=O)[nH]c6ccccc65)CC4)cc3)nc2c1`, the concentration in solution in data set [1] (solubility) was 18 mg/mL (≈ 32.4 mM).
Same read-out and setting: the value for `O=c1[nH]c2ccccc2n1C1CCN(Cc2ccc(-c3nc4cc(-c5nnn[nH]5)ccc4nc3-c3ccccc3)cc2)CC1` was 18 mg/mL (≈ 31.1 mM).
